Laboratory results taken from ChEMBL document CHEMBL4376878, “Potent Thiophene Antagonists of Human Complement C3a Receptor with Anti-Inflammatory Activity” (J Med Chem, 2020).
The source made the active and inactive calls. The rule behind the calls is not given here.

Legend:
[1] = biological target: T1, C3a anaphylatoxin chemotactic receptor (Homo sapiens) (UniProt Q16581); assay: (§1) Antagonist activity at C3a receptor in human MDM cells assessed as inhibition of C3a-induced intracellular calcium release preincubated for 30 mins followed by C3a addition and measured at 1 sec interval for => 200 secs by Fluo-3 AM dye-based FLIPR assay; assay type: functional, cell-based
T1 sequence (whole entry): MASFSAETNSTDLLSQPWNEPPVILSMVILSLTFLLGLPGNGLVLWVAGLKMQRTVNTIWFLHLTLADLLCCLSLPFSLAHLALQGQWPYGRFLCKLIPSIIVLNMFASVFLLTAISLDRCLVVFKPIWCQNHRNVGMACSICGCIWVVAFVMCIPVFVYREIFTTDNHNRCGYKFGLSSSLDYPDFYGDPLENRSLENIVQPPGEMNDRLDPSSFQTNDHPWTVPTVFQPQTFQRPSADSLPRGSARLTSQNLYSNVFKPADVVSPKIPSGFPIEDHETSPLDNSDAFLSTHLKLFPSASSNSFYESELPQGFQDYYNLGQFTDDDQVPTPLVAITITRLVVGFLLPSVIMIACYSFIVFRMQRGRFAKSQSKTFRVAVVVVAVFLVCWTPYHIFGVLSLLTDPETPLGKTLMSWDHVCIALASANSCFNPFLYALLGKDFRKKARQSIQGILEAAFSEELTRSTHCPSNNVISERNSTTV
How it was run: (§2)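 Macrophages were derived from CD14⁺ monocytes (M-CSF, 7 days) and dye-loaded with 4 μM Fluo-3 AM for 1 h at 37 °C in HBSS/probenecid/HEPES, pH 7.4. Antagonist was preincubated for 30 min at 37 °C before addition of synthetic full-length human C3a (100 nM). FLIPR fluorescence was read at ex 495/em 520 nm. Percent response was plotted against log concentration; n ≥ 3.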

[2] = biological target: T2, C3a anaphylatoxin chemotactic receptor (Homo sapiens, UniProt Q16581); assay: as §1; assay type: functional, cell-based; conditions: read-out: IC50; how it was run: as §2
T2 sequence (Q16581 whole entry): T1 sequence (whole entry)

[3] = Cmax in Wistar rat at 10 mg/kg, po by LC-MS/MS analysis; assay type: ADME, organism-based; design: dose 10 mg/kg, route oral; conditions: in vivo
How it was run: (§3)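 Male Wistar rats with jugular vein catheter, fasted overnight; dosed p.o. by gavage in olive oil or i.v. via catheter in 50% DMSO. Blood drawn from conscious unrestrained rats 5 min before dosing, then 5, 15, 30 min and 1–8 h after. Volume replaced with heparinized saline. Rats fed after 4 h sample. n = 3 per route.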

[4] = AUC (0 to 8 hrs) in Wistar rat at 1 mg/kg, iv by LC-MS/MS analysis; assay type: ADME, organism-based; design: time < 8 hr, dose 1 mg/kg, route intravenous; conditions: in vivo; how it was run: as §3
Rattus norvegicus [5] = assay: Antiinflammatory activity in Wistar rat model of BR103-induced paw edema assessed as reduction in hind paw swelling at 10 mg/kg, po administered via gavage pretreated for 2 hrs followed by BR103 challenge and measured after 30 mins by digital caliper method relative to control; assay type: functional; design: scale not given: the % may be the effect or the level left
How it was run: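 Male Wistar rats were given antagonist at 10 mg/kg by oral gavage in olive oil 2 h before intraplantar BR103 (350 μg in 100 μL of 5% DMSO). Sham paws received vehicle; sham and control rats received olive oil only. Paw thickness and width were measured with digital calipers at 0, 0.5, 1 and 2 h after agonist; n = 3 per group.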

Rattus norvegicus [6] = assay: Antiinflammatory activity in Wistar rat model of BR103-induced paw edema assessed as reduction in hind paw swelling at 30 mg/kg, po administered via gavage pretreated for 6 to 8 hrs followed by BR103 challenge and measured after 30 mins by digital caliper method relative to control; assay type: functional; design: scale not given: the % may be the effect or the level left
How it was run: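 For duration of action, antagonist was given at 30 mg/kg by oral gavage in olive oil at 1, 2, 4, 6, 8 or 12 h before intraplantar BR103 (350 μg/paw) in male Wistar rats. Controls received olive oil 2 h before challenge. Paw thickness and width were measured with calipers at 0 and 0.5 h; n = 3 per group.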

Rattus norvegicus [7] = assay: Antiinflammatory activity in Wistar rat model of BR103-induced paw edema assessed as reduction in hind paw swelling at 10 mg/kg, po administered via gavage pretreated for 4 hrs followed by BR103 challenge and measured after 30 mins by digital caliper method relative to control; assay type: functional, organism-based
How it was run: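 Male Wistar rats given 10 mg/kg p.o. in olive oil at 0.5, 1, 2 or 4 h before i.pl. BR103 (350 μg in 100 μL 5% DMSO). Control rats received olive oil. Paw thickness and width measured by digital calipers at 0 and 0.5 h after agonist. n = 3–5 per group, one-way ANOVA.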

Rattus norvegicus [8] = assay: Antiinflammatory activity in Wistar rat model of BR103-induced paw edema assessed as reduction in Tnf gene expression at 10 mg/kg, po administered via gavage pretreated for 2 hrs followed by BR103 challenge and measured after 30 mins by SYBR green dye based RT-PCR analysis; assay type: functional, organism-based
How it was run: (§4)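 Rats given 10 mg/kg p.o. in olive oil 2 h before i.pl. BR103 (350 μg/paw). Paws collected 0.5 h after agonist and homogenized in TRIsure for RNA. qPCR run in duplicate, normalized to Hprt, with fold change relative to sham. n = 3–5 male Wistar rats per group.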

Rattus norvegicus [9] = assay: Antiinflammatory activity in Wistar rat model of BR103-induced paw edema assessed as reduction in Il1b gene expression at 10 mg/kg, po administered via gavage pretreated for 2 hrs followed by BR103 challenge and measured after 30 mins by SYBR green dye based RT-PCR analysis; assay type: functional, organism-based; how it was run: as §4
Rattus norvegicus [10] = assay: Antiinflammatory activity in Wistar rat model of BR103-induced paw edema assessed as reduction in Il6 gene expression at 10 mg/kg, po administered via gavage pretreated for 2 hrs followed by BR103 challenge and measured after 30 mins by SYBR green dye based RT-PCR analysis; assay type: functional, organism-based; how it was run: as §4
Rattus norvegicus [11] = assay: Antiinflammatory activity in Wistar rat model of BR103-induced paw edema assessed as reduction in Il10 gene expression at 10 mg/kg, po administered via gavage pretreated for 2 hrs followed by BR103 challenge and measured after 30 mins by SYBR green dye based RT-PCR analysis; assay type: functional, organism-based; how it was run: as §4
Rattus norvegicus [12] = assay: Antiinflammatory activity in Wistar rat model of BR103-induced paw edema assessed as increase in number of intact mast cells at 10 mg/kg, po administered via gavage pretreated for 2 hrs followed by BR103 challenge and measured after 30 mins by alcian blue/safranin O staining-based histopathological analysis; assay type: functional, organism-based
How it was run: (§5)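 Male Wistar rats 7–8 weeks old, given 10 mg/kg p.o. in olive oil 2 h before i.pl. BR103 (350 μg/paw). Sham/control received olive oil. Left paw plantar tissue taken 30 min after agonist and fixed in formalin. Frozen 5 μm sections stained with alcian blue/safranin O, or immunostained for tryptase, histamine or ED1. Positive cells quantified; n = 5 per group, one-way ANOVA.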

Rattus norvegicus [13] = assay: Antiinflammatory activity in Wistar rat model of BR103-induced paw edema assessed as reduction in number of ED1-positive macrophages at 10 mg/kg, po administered via gavage pretreated for 2 hrs followed by BR103 challenge and measured after 30 mins by immunohistochemical analysis; assay type: functional, organism-based; how it was run: as §5
Rattus norvegicus [14] = assay: Antiinflammatory activity in Wistar rat model of BR103-induced paw edema assessed as reduction in histamine release at 10 mg/kg, po administered via gavage pretreated for 2 hrs followed by BR103 challenge and measured after 30 mins by immunohistochemical analysis; assay type: functional, organism-based; how it was run: as §5
Rattus norvegicus [15] = assay: Antiinflammatory activity in Wistar rat model of BR103-induced paw edema assessed as reduction in hind paw swelling at 10 to 30 mg/kg, po administered via gavage pretreated for 2 hrs followed by BR103 challenge and measured after 30 mins by digital caliper method

Cc1cc(C(c2ccc(Cl)cc2)c2ccc(Cl)cc2)sc1C(=O)N[C@@H](CCCNC(=N)N)C(=O)O
inhibition [1]: Dose-dependent effect | IC50 [2]: 10 nM | Cmax [3]: 88 ng/mL | AUC(0-t) at 8 h [4]: 3800 ng·h/mL | Activity (Rattus norvegicus [5]): 65% | Activity (Rattus norvegicus [6]): 85% | Activity (Rattus norvegicus [7]): Active | Activity (Rattus norvegicus [8]): Active | Activity (Rattus norvegicus [9]): Active | Activity (Rattus norvegicus [10]): Active | Activity (Rattus norvegicus [11]): Active | Activity (Rattus norvegicus [12]): Active | Activity (Rattus norvegicus [13]): Active | Activity (Rattus norvegicus [14]): Active | Activity (Rattus norvegicus [15]): inactive
